This excerpt belongs to a sample that is enriched for hits.
697 NFkB inh: inhibitors of the PMA/ionomycin-induced NF-kB reporter in 697 B cells | 697 B-cell NF-kB luciferase reporter, 16 h | inhibition, % at 4 µM | actives 0.33% (n = 330,000) | AID 435022; in the data active = inhibition above about 35%
Jurkat NFkB inh: lowers PMA/ionomycin-induced NF-kB signal in Jurkat cells; inhibition, % at 4 µM; actives 0.53% (n = 330,000); PMA/ionomycin-induced NF-kB luciferase reporter, luminescence; in the data active = inhibition above about 50%
UPR CHOP act: activators of apoptotic arm of unfolded protein response (CHOP) | CHO-CHOP luciferase reporter, UPR activation, luminescence; percent of tunicamycin response over DMSO baseline | activation, % at 10 µM | actives 0.34% (n = 330,000) | AID 449763;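 active = at 10 µM dose, activation of 40% or more, normalized to positive control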;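 note: 100% = tunicamycin at 10 µg/mL and 0% = DMSO alone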
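Evaluation: % reporter activation, DMSO baseline versus tunicamycin full activation; System: CHO-CHOP luciferase reporter cell line; Input: 500 cells/well; Incubation: 6 h compound treatment, 37 °C; Measured by: Steady-Glo luciferase luminescence; Dosing: one dose, 10 µM in 0.5% DMSO; Buffer or medium: F12 medium, 10% FBS; Benchmarks: positive tunicamycin 10 µg/mL, negative DMSO alone.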
XBP1 UPR activ: activators of adaptive arm of unfolded protein response (XBP1) | CHO-XBP1 luciferase reporter, IRE1-XBP1 UPR activation, luminescence; percent of tunicamycin response, DMSO as zero | activation, % at 20 µM | actives 0.33% (n = 330,000) | AID 463104;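 active = versus positive control, 20 µM dose yields 30% or more activation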;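 note: 100% = tunicamycin at 10 µg/mL and 0% = DMSO only wells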
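Material: CHO-XBP1 cells stably carrying IRE1-XBP1-driven luciferase reporter | Medium: F12 with 10% serum | Compound dosing: 20 µM single concentration, DMSO 1% | Incubation: Overnight seeding at 37 °C, 6 h compound treatment at 37 °C | Detection: Steady-Glo luminescence read | Read-out basis: % activation of reporter signal versus tunicamycin and DMSO controls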
CHOP inh: CHOP inhibition in unfolded protein response | AID 2732 | CHO-K1 CHOP-promoter luciferase, tunicamycin-induced, 15-18 h | inhibition, % at 10 µM | actives 3.8% (n = 220,000);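 active = compounds that reduced the stress-induced luciferase reporter signal by more than about 70% of percent inhibition, limit read from the data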;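 note: 0% = tunicamycin plus vehicle and 100% = wells without tunicamycin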
Jurkat NFkB conf: inhibitors of the PMA/ionomycin-induced NF-kB reporter in Jurkat cells, retest. inhibition, % at 4 µM. actives 27% (n = 2,700). shares compounds with Jurkat NFkB inh. Jurkat NF-kB luciferase, 16 h;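 active = inhibition reaching about 45% at 4 µM in either replicate, limit read from the data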;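 note: plate controls were PMA/ionomycin stimulated DMSO wells for no effect and unstimulated DMSO wells for full effect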
697 NFkB conf: inhibitors of the PMA/ionomycin-induced NF-kB reporter in 697 B cells, retest | AID 449746 | shares compounds with 697 NFkB inh | inhibition, % at 4 µM | actives 35% (n = 2,000) | 697 B-cell NF-kB luciferase, 16 h; in the data active = inhibition mostly above about 28%, no sharp cut-off; inactive = mostly below about 22%
* = called active by the depositor; i = inactive; / = no result shown.

SMILES	697 NFkB inh	Jurkat NFkB inh	UPR CHOP act	XBP1 UPR activ	CHOP inh	Jurkat NFkB conf	697 NFkB conf
Cc1ccc(C(=O)N/C(=C\c2ccccc2F)c2nc(=S)[nH][nH]2)cc1	-1	4	6	-2	50	/	/
COc1ccc(C2C(O)C(c3c[nH]c4ccccc34)=NN2C(=O)CCl)cc1 (configuration not stated)	97*	100*	7	-11	/	-2	-153
COc1cc(/C=N/O)ccc1OCc1ccc(Cl)cc1	-218	-177	2	-2	39	-187	/
O=C(COC(=O)c1ccc[nH]c1=O)Nc1ccc(N2CCCCC2)cc1	79*	51*	-8	-6	/	70*	80*
Nc1ncnc(Sc2ccccc2)c1[N+](=O)[O-]	-6	8	-2	-1	24	/	/
Oc1c(Cl)cc(Cl)cc1C1=NNC(c2ccc(Cl)cc2)C1 (configuration not stated)	/	/	/	/	-30	/	/
Cc1cc(N2CCCCC2)n2ncc(-c3ccc(Cl)cc3)c2n1	-309	-189	4	6	35	-80	-214
CC1CCc2c(sc(NC(=O)CSc3ncn[nH]3)c2C#N)C1 (configuration not stated)	58*	61*	-8	-9	85*	61*	52*
CCc1ccc(OCC(=O)Nc2ccc(S(=O)(=O)Nc3cc(C)on3)cc2)c(Br)c1	-2	1	-2	0	/	/	/
CCOc1ccc(S(=O)(=O)N2CCC(C(=O)OC(C)C(=O)N3CCOCC3)CC2)cc1 (configuration not stated)	2	8	2	-2	/	/	/
COC(=O)CCn1nnc(-c2ccc(C(C)C)cc2)n1	69*	64*	-8	-8	88*	61*	78*
c1ccc(-c2nc3cc4ccccc4cc3[nH]2)nc1	-272	-59	-6	-4	/	/	-315
O=S(=O)(c1ccc(S(=O)(=O)N2CCCC2)cc1)N1CCCCC1	22	16	1	7	/	/	/
O=C(NC1CCCCC1)C(c1ccccc1)N1CCc2ccccc21 (configuration not stated)	12	0	-2	-1	53	/	/
CCCCCCCCNc1ncnc2ccccc12	107*	71*	8	-4	81*	68*	100*
CSc1nc(N(C)C)nc(N(C)C#N)n1	1	7	1	0	16	/	/
N#Cc1ccccc1N/C=C/C(=O)c1ccc(Cl)cc1	-296	-143	0	-1	/	/	-177
CCc1ccc(-c2cnc3ccccc3n2)cc1NC(=O)CNC(=O)c1ccccc1	-276	-162	4	-5	/	-72	-115
O=C(CCCN1C(=O)/C(=C\c2ccccc2)SC1=S)Nc1ccc(O)cc1C(=O)O	-27	2	1	1	/	/	/
Cc1cccc(/C=N/Nc2cc(N3CCOCC3)nc(N3CCOCC3)n2)c1	58*	66*	3	1	-1	9	7
N#CC1=C2SC=C(c3ccc(Br)cc3)N2CCCC1=O	-179	-210	4	-1	22	-88	/
O=[N+]([O-])c1ccc(-c2nc(-c3ccc(F)cc3)c(-c3ccncc3)[nH]2)cc1	/	/	/	/	15	/	/
O=C(C1CCC(Cn2c(=S)[nH]c3ccccc3c2=O)CC1)N1CCN(c2ccccc2)CC1 (configuration not stated)	-48	4	1	-2	/	/	/
Cc1cc(N2CCOCC2)n2ncc(-c3ccc(Cl)cc3)c2n1	-361	-157	2	-2	12	-24	-230
c1ccc(-c2ccc(-c3nc(-c4ccccn4)no3)cc2)cc1	39*	77*	-9	-9	105*	81*	36*
SMILES	697 NFkB inh	Jurkat NFkB inh	UPR CHOP act	XBP1 UPR activ	CHOP inh	Jurkat NFkB conf	697 NFkB conf
N#CCCCC#Cc1ccc2c(c1)COc1c3ccccc3nn1-2	-442	-193	-4	-4	/	-55	-381
Cc1cc(NC2CCCC2)n2ncc(-c3ccccc3)c2n1	i	-112	-4	-10	/	/	i
C[C@@H]1C=CC(=O)O[C@@H]1c1ccc(C(F)(F)F)cc1	60*	97*	5	4	/	97*	-41
O=C(Cn1c(=O)c2cccn2c2cccnc21)N1CCN(c2ccccc2F)CC1	10	17	0	-5	/	/	/
CCOc1ccc(-c2ccc(SCC)nn2)cc1	-237	-224	-3	-5	40	-88	/
CC(C)OC(=O)CSc1nnc(-c2ccc(Cl)cc2Cl)o1	11	-21	0	6	32	/	/
CN1C(=O)CSc2ccc(NC(=O)N3CCN(c4ccccc4)CC3)cc21	36*	-11	0	-1	7	/	31*
C=CCn1c(=O)[nH]c2cc(C(=O)N3CCN(c4cccc(Cl)c4)CC3)ccc2c1=O	-17	5	-2	2	60	/	/
O=C(NCCc1ccccc1)c1ccc2c(c1)OCCCO2	63*	87*	-9	-14	/	89*	66*
CCOC(=O)/C=C/C(=O)OCC(=O)Nc1ccc(Cl)cn1	-6	5	-3	-6	-19	/	/
CC1Cc2ccccc2N1C(=O)CCS(=O)(=O)c1cccs1 (configuration not stated)	1	-6	2	6	-7	/	/
COc1cc(OC)cc(C(=O)N2CCN(C(=O)c3cccnc3)CC2)c1	5	10	2	-4	/	/	/
O=C(Nc1cccc2ccccc12)c1ccc(Br)o1	/	/	/	/	-4	/	/
N#Cc1c(NC(=O)c2ccccc2)sc2c1CCCCC2	-280	-179	0	-6	20	-138	-237
CC(=O)Nc1ccccc1OCC(=O)c1cc(C)n(Cc2cccs2)c1C	96*	56*	7	2	/	58*	65*
COc1c2c(nc3occc13)C(CCC(C)(C)O)(OC)C(O)CC2 (configuration not stated)	-32	1	-2	0	20	/	/
Cc1nc(-c2cccnc2)sc1C(=O)Nc1ccc(C(F)(F)F)cc1	-82	-7	-2	1	44	/	/
CC(=O)Nc1ccc(OCC(=O)NCc2ccccc2)cc1	30	3	-2	4	2	/	/
COc1ccc(CCNc2ncnc3sccc23)cc1OC	75*	64*	3	-2	70*	67*	92*
O=C(O)CCNS(=O)(=O)c1ccc2c(c1)OCCCO2	13	3	0	-1	-1	/	/
O=C(Nc1nc2c(s1)CCCC2)c1cccs1	-252	-134	0	-2	32	/	-264
N#Cc1c(NC(=O)CSc2ncn[nH]2)sc2c1CCCC2	62*	52*	-6	-2	78*	47	47*
Cc1csc(NC(=O)CCc2c(C)nc3cc(-c4cccc(F)c4)nn3c2C)n1	21	0	-4	-2	62	/	/
O=C(COC(=O)c1ccc(F)c(S(=O)(=O)N2CCCCC2)c1)NCc1ccc(F)cc1	11	-11	2	-1	16	/	/
